Data published in paper PMC9749463 (European Journal of Pharmacology, 2021).
Read-outs that look alike come from different tables or passages of the source.

Columns and labels:
[1] = in vitro; ref McLachlan et al., 1993; cited from earlier work
[2] = ref Wainer et al., 1994; cited from earlier work
rabbit Purkinje fibers = experiment: current clamp action potential recording on excised rabbit Purkinje fibers; settings: for effect on membrane and AP parameters: 0.3 μM, any beating rate
Summary of the method: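 Purkinje fibers came from male New Zealand rabbits (1.7–2.1 kg). They were superfused at 10 mL/min and 36 ± 1 °C with bicarbonate buffer at pH 7.4. APs were recorded with 3 M KCl microelectrodes under pacing at 3, 1 and 0.25 Hz. Test compound (0.3, 3, 10, 30 μM) was applied for 30 min each, ascending, followed by 30 min washout; n = 6. Analysis used ANOVA with Dunnett versus baseline.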

NaV1.5 = NaV1.5 (Homo sapiens, UniProt Q14524); experiment: automated patch-clamp; assay type: cell-based; settings: for decrease of NaV1.5 current: up to the highest tested concentration of 90 μM, attributable to current rundown
Plasmodium falciparum = settings: isolates grown in human erythrocytes; ref Warhurst et al., 2003; cited from earlier work
hERG [3] = target: hERG (Homo sapiens, UniProt Q12809); experiment: automated patch-clamp; assay type: cell-based; settings: ratio of IC50 values
Kir2.1 [4] = target: T1, Kir2.1 (Homo sapiens, UniProt P63252); experiment: automated patch-clamp; assay type: cell-based; settings: levorotatory enantiomer the most potent
T1 sequence (P63252 1-427): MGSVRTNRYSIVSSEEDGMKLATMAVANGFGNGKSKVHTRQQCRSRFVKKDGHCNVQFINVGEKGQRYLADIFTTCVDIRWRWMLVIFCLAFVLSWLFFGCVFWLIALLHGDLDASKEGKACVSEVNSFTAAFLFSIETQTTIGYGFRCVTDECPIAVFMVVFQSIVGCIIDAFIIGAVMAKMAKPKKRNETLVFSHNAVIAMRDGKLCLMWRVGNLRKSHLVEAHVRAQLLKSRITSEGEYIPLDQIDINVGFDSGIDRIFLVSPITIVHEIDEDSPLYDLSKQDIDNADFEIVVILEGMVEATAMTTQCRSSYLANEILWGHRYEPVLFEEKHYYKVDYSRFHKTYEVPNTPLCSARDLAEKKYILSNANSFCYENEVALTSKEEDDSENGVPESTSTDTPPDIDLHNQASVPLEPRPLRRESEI

[5] = system: human immune-deficiency virus serotype 1; settings: human T-cell lines and macrophage hybridoma; ref Chiang et al., 1996; cited from earlier work
[6] = HCQ monotherapy, meta-analysis of 28 clinical studies; ref Oscanoa et al., 2020; cited from earlier work
Kir2.1 [7] = settings: read-out: IC50 Kir2.1; QPatch II platform; ref Okada et al., 2021; cited from earlier work
[8] = ref Carlsson et al., 2020; cited from earlier work
hERG [9] = settings: read-out: IC50 hERG; QPatch II platform; ref Okada et al., 2021; cited from earlier work
[10] = system: human adult cardiomyocytes; settings: potassium in buffer decreased from 4 mM to 2.5 mM; ref Jordaan et al., 2021; cited from earlier work
human recombinant KV4.3 = settings: 30 μM, manual patch-clamp; ref Crumb et al., 2016; cited from earlier work
Kir2.1 [11] = target: T1, Kir2.1; settings: read-out: IC50 Kir2.1; manual patch-clamp; ref Crumb et al., 2016; cited from earlier work
human recombinant KV7.1 = settings: 30 μM, manual patch-clamp; ref Crumb et al., 2016; cited from earlier work
human recombinant CaV1.2 = settings: 30 μM, manual patch-clamp; ref Crumb et al., 2016; cited from earlier work
human recombinant NaV1.5 = settings: 30 μM, manual patch-clamp; ref Crumb et al., 2016; cited from earlier work
Kir2.1 [12] = settings: read-out: IC50 Kir2.1 outward component; ref Rodriguez-Menchaca et al., 2008; cited from earlier work
CaV1.2/β2/α2δ1 = CaV1.2/β2/α2δ1 (Homo sapiens, UniProt Q13936); experiment: automated patch-clamp; assay type: cell-based; settings: CdCl2 0.2 mM, end of recording
KV7.1/minK = KV7.1/minK (Homo sapiens, UniProt P51787); experiment: automated patch-clamp; assay type: cell-based
KV4.3/KChIP2.2 = target: T2, KV4.3/KChIP2.2 (Homo sapiens, UniProt Q9UK17); experiment: automated patch-clamp; assay type: cell-based
T2 sequence (Q9UK17 1-655): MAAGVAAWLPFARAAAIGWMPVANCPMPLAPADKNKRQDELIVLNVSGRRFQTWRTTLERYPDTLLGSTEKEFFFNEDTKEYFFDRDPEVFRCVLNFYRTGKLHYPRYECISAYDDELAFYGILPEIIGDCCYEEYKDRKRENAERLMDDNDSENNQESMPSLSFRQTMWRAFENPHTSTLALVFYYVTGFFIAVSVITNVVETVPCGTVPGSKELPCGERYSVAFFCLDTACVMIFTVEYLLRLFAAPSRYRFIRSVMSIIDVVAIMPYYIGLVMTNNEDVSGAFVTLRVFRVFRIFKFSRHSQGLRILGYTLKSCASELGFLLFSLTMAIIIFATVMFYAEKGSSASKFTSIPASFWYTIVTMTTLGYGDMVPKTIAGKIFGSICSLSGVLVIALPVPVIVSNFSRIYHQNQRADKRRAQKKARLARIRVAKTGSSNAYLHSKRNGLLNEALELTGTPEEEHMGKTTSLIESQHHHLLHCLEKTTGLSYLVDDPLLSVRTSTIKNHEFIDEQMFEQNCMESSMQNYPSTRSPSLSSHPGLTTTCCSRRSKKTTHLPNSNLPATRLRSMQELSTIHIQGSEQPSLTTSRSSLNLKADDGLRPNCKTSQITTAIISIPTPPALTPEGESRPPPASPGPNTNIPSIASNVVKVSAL
T2 sequence (Q9NS61 1-252 isoform Q9NS61-2 partner): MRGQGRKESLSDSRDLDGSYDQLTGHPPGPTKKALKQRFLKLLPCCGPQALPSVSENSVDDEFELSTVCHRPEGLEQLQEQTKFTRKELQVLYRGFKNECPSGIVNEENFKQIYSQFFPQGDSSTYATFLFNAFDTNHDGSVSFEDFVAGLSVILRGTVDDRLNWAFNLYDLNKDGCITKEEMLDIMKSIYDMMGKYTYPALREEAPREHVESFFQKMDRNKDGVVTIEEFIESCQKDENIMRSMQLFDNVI
Summary of the method: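 CHO cells constitutively expressing human KV4.3/KChIP2.2 were whole-cell recorded at room temperature. Cells were held at −80 mV and stepped to +20 mV with 500 ms pulses. Test compound was applied at six cumulative ascending concentrations up to 90 μM in 0.3% or 1% DMSO with 1% Pluronic F-68. Leak was removed with 30 μM SKF-96365. Integral charge was normalized to pre-drug, and IC50 was fitted sigmoidally (0–100% constrained) with 95% CI.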

Chain of NaV1.5 (Q14524 whole entry): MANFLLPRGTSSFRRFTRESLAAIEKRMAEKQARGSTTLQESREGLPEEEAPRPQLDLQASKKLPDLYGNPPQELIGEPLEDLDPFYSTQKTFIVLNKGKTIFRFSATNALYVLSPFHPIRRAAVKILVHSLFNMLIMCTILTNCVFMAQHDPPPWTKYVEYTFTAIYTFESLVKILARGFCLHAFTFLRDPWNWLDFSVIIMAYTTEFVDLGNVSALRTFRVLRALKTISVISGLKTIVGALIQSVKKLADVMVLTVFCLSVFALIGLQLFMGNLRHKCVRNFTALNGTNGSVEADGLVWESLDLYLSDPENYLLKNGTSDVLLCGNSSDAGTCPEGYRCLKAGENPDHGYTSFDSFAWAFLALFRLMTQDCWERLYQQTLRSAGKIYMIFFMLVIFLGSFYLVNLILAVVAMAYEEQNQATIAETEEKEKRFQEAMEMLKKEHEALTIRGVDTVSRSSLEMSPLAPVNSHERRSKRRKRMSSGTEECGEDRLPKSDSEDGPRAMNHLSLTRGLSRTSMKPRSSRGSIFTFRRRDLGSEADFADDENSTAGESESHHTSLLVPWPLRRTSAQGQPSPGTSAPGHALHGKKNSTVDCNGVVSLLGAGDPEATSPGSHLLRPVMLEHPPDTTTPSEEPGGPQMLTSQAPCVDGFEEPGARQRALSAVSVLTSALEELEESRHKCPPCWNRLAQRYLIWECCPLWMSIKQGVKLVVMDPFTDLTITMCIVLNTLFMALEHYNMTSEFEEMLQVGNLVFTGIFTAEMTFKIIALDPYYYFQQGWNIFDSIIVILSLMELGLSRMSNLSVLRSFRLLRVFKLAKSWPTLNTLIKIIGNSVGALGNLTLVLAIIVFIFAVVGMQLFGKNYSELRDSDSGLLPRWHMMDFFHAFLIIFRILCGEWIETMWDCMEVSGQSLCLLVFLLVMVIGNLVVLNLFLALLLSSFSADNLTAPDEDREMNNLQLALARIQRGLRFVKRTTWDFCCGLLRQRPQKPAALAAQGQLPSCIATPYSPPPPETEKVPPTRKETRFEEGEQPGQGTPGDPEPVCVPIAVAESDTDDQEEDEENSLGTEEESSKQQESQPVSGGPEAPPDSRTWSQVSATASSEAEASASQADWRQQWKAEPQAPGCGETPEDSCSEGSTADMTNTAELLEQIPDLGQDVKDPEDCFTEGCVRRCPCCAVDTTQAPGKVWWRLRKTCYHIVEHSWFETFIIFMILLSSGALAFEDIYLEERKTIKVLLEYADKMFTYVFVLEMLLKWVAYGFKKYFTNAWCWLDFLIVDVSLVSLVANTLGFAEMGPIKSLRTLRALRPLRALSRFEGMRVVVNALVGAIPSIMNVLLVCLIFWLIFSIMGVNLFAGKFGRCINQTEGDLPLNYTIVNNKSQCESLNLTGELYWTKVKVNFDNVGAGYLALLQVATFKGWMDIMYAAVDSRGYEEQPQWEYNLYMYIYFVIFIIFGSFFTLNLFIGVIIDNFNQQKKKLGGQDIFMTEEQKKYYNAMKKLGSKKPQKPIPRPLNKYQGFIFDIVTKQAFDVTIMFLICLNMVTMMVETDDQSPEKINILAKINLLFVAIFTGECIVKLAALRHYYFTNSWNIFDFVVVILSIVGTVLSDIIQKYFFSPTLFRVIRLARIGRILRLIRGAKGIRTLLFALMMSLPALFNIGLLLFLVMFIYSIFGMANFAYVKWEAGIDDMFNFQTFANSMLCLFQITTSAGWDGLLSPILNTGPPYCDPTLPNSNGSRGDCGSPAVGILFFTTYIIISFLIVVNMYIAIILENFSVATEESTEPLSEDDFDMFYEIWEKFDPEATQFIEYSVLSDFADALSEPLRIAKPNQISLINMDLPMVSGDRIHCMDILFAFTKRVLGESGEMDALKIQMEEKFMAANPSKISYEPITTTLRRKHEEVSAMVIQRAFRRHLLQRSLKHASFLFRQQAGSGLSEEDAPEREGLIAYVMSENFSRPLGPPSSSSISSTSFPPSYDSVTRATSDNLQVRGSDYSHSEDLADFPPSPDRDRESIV
Chain of KV7.1/minK (P51787 whole entry): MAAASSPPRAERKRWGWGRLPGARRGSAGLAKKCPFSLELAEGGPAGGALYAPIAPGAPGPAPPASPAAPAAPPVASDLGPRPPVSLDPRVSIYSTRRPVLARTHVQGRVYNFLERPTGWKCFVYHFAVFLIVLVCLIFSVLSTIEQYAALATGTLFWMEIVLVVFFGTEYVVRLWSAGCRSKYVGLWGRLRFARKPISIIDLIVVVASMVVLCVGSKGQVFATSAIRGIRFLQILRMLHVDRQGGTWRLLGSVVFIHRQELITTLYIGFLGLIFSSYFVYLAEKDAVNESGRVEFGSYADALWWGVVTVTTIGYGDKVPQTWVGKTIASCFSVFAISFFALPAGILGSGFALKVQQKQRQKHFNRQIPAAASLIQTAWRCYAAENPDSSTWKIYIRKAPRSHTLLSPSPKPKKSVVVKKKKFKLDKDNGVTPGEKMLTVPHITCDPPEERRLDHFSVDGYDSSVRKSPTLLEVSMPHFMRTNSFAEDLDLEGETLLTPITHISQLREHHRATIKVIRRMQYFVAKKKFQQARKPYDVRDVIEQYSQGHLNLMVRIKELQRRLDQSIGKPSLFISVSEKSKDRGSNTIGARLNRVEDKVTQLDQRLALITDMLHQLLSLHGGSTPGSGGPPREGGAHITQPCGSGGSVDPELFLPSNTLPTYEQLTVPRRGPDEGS
Chain of hERG (Homo sapiens, UniProt Q12809) (Q12809 whole entry): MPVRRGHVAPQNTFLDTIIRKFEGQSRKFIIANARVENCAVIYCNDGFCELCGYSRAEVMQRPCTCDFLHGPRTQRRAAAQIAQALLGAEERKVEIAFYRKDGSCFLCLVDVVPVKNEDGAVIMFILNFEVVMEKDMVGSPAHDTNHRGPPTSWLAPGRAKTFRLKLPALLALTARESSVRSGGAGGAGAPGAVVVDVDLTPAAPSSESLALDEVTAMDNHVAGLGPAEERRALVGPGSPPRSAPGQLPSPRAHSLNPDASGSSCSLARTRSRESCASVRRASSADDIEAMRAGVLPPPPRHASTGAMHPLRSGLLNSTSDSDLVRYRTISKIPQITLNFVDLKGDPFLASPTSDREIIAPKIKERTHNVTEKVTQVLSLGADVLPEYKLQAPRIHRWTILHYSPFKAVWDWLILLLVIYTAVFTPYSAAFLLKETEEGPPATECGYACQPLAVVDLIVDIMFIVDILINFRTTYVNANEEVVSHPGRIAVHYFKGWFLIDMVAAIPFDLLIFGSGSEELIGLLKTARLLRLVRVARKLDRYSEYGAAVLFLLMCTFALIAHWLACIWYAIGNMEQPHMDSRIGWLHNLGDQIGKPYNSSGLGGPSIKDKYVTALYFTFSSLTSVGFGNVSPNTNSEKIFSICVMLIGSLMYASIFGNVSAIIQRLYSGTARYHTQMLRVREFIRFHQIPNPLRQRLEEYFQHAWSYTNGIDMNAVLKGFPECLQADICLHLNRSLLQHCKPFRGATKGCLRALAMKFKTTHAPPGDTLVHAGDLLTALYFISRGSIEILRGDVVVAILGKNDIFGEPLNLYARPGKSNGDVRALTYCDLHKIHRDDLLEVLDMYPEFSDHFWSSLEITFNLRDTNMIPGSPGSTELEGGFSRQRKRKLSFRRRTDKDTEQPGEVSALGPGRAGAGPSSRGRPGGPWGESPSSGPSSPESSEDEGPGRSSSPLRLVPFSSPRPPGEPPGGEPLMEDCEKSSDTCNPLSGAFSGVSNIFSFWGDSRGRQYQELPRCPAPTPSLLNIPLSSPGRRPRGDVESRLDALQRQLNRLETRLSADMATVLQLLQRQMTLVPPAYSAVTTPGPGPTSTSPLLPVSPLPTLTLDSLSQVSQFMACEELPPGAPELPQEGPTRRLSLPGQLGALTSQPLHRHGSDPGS

## CCN(CCO)CCCC(C)Nc1ccnc2cc(Cl)ccc12 (stereo not drawn) [R(-)HCQ]
[1]
  free fraction (plasma protein binding): 63%
[2]
  accumulation in ocular tissue: preferential accumulation
Rabbit Purkinje fibers
  effect on membrane and AP parameters: neither R(-)HCQ nor S(+)HCQ had a significant effect
Rabbit Purkinje fibers; 10 μM and 30 μM
  autogenic activity: inducing autogenic activity
Rabbit Purkinje fibers; 30 μM, 60 bpm (1 Hz)
  decrease of median resting membrane potential: 20%
Rabbit Purkinje fibers; 30 μM, 180 bpm, n = 2 readings
  increase of AP duration at near complete repolarization (APD90): 25%
Rabbit Purkinje fibers; any concentration and pacing rate
  early after depolarizations (EADs): no torsadogenic early after depolarizations (EADs) events were observed
NaV1.5
  decrease of NaV1.5 current: below 10%
Plasmodium falciparum
  inhibition of Plasmodium falciparum proliferation, comparison of enantiomers: identical IC50 values
hERG [3]
  greater potency of R(-)HCQ over S(+)HCQ on hERG: 3.7 fold
Kir2.1 [4]
  block-potency ratio of the enantiomers against Kir2.1: two-fold
[5]
  inhibition of HIV-1 replication, comparison of enantiomers: equipotent

## CCN(CCO)CCC[C@H](C)Nc1ccnc2cc(Cl)ccc12 [S(+)HCQ]
[1]
  free fraction (plasma protein binding): 36%
Rabbit Purkinje fibers
  effect on membrane and AP parameters: neither R(-)HCQ nor S(+)HCQ had a significant effect
Rabbit Purkinje fibers; 10 μM, 15 bpm
  abnormal AP exhibiting EADs: one of the six fibers
  increase of median APD90: 56%
  median APD90 duration in presence of drug: 827 ms
Rabbit Purkinje fibers; 10 μM, 60 bpm
  increase of median APD90: 34%
  median APD90 duration in presence of drug: 481 ms
Rabbit Purkinje fibers; 10 μM, 180 bpm
  increase of median APD90: 12%
  median APD90 duration in presence of drug: 246 ms
Rabbit Purkinje fibers; 30 μM, 15 bpm, fibers that could follow pacing
  abnormal AP exhibiting EADs: one of the four fibers
Rabbit Purkinje fibers; 30 μM, 180 bpm (3 Hz)
  decrease of median resting membrane potential: 11%
Rabbit Purkinje fibers; 30 μM, all rates
  autogenic activity escaping electrical pacing: two out of six fibers
NaV1.5
  decrease of NaV1.5 current: below 10%
Plasmodium falciparum
  inhibition of Plasmodium falciparum proliferation, comparison of enantiomers: identical IC50 values
[5]
  inhibition of HIV-1 replication, comparison of enantiomers: equipotent

## CCN(CCO)CCCC(C)Nc1ccnc2cc(Cl)ccc12 (stereo not drawn) [HCQ, Hydroxychloroquine]
[6]
  occurrence of QT-prolongations: below 2%
Kir2.1 [7]
  IC50: 30 µM
[8]
  plasma concentrations relative to blood: two-fold lower
hERG [9]
  IC50: 17 µM
[10]
  proarrhythmic risk at reduced potassium: proarrhythmic risk rose significantly

## CCN(CC)CCCC(C)Nc1ccnc2cc(Cl)ccc12 (stereo not drawn) [CQ, chloroquine]
Human recombinant KV4.3
  inhibition of KV4.3: less than 20%
Kir2.1 [11]
  IC50: 11 µM
Human recombinant KV7.1
  inhibition of KV7.1: less than 20%
Human recombinant CaV1.2
  inhibition of CaV1.2: less than 20%
Human recombinant NaV1.5
  inhibition of NaV1.5: less than 20%
Kir2.1 [12]
  IC50: 9 µM

## [Cl][Cd][Cl] [CdCl2]
CaV1.2/β2/α2δ1
  effect on CaV1.2 currents: inhibited all the currents

## CC(C)COCC(CN(Cc1ccccc1)c1ccccc1)N1CCCC1 (stereo not drawn) [bepridil]
NaV1.5
  IC50: 2.5 µM
KV7.1/minK
  IC50: 7.2 µM
KV4.3/KChIP2.2
  IC50: 11 µM
